In ChEMBL document CHEMBL4052664, “Novel pyridyl nitrofuranyl isoxazolines show antibacterial activity against multiple drug resistant Staphylococcus species” (Bioorg Med Chem, 2017):
≈ marks a conversion by molar mass, not a printed value.

Test system: Staphylococcus aureus
Assay: Antibacterial activity against methicillin-resistant Staphylococcus aureus EMRSA-15 after 20 hrs by broth microdilution method
Format: functional
Settings: EMRSA-15, 20 h
In short: (§1)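 Broth microdilution per CLSI guidelines in Mueller Hinton Broth. Growth read as optical density at 600 nm after 20 h. MIC taken as the lowest concentration giving OD600 below 0.10. Run in triplicate.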

Row | SMILES | MIC
1 | O=[N+]([O-])c1ccc(C2=NOC(c3ccc(N4CCN(Cc5ccccn5)CC4)cc3)C2)o1 (centres undefined) | 32 µg/mL (≈ 73.8 µM)
2 | O=[N+]([O-])c1ccc(C2=NOC(c3ccc(-c4cccnc4)cc3)C2)o1 (centres undefined) | 64 µg/mL (≈ 191 µM)
3 | O=C(O)c1cn(C2CC2)c2cc(N3CCNCC3)c(F)cc2c1=O [CIPROFLOXACIN] | 32 µg/mL (≈ 96.6 µM)

Test system: Staphylococcus aureus
Assay: Ratio of MBC to MIC against methicillin-sensitive Staphylococcus aureus ATCC 9144
Format: functional
Settings: not given
In short: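 MBC/MIC ratio from the broth microdilution MIC (Mueller Hinton Broth, OD600 <0.10 after 20 h, triplicate) and the MBC (MIC-plate wells at and above the MIC spotted on tryptic soy agar, 37 °C 24 h, no colonies). A ratio of 1 or 2 was taken as bactericidal; 4 or 16 as bacteriostatic.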

Row | SMILES | Ratio
4 | O=[N+]([O-])c1ccc(C2=NOC(c3ccc(N4CCN(Cc5ccccn5)CC4)cc3)C2)o1 (centres undefined) | 8

Test system: Staphylococcus aureus
Assay: Antibacterial activity against Staphylococcus aureus NCTC 6571 after 20 hrs by broth microdilution method
Format: functional
Settings: NCTC 6571, 20 h
In short: (§2)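 Broth microdilution per CLSI guidelines in Mueller Hinton Broth. Growth was read as optical density at 600 nm after 20 hours. The MIC was taken as the lowest drug concentration at which OD600 stayed below 0.10. Run in triplicate.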

Row | SMILES | MIC
5 | O=[N+]([O-])c1ccc(C2=NOC(c3ccc(N4CCN(Cc5ccccn5)CC4)cc3)C2)o1 (centres undefined) | 16 to 32 µg/mL (≈ 36.9 to 73.8 µM)
6 | O=C(O)c1cn(C2CC2)c2cc(N3CCNCC3)c(F)cc2c1=O [CIPROFLOXACIN] | 0.25 to 0.5 µg/mL (≈ 0.754 to 1.51 µM)

Test system: Klebsiella pneumoniae
Assay: Antibacterial activity against Klebsiella pneumoniae NCTC 13368 after 20 hrs by broth micro dilution method
Format: functional
Settings: NCTC 13368, 20 h
In short: as §2

Row | SMILES | MIC
7 | O=[N+]([O-])c1ccc(C2=NOC(c3ccc(N4CCN(Cc5ccccn5)CC4)cc3)C2)o1 (centres undefined) | > 128 µg/mL

Test system: Pseudomonas aeruginosa
Assay: Antibacterial activity against Pseudomonas aeruginosa NCTC 13437 after 20 hrs by broth micro dilution method
Format: functional
Settings: NCTC 13437, 20 h
In short: as §2

Row | SMILES | MIC
8 | O=[N+]([O-])c1ccc(C2=NOC(c3ccc(N4CCN(Cc5ccccn5)CC4)cc3)C2)o1 (centres undefined) | > 128 µg/mL

Test system: Staphylococcus aureus
Assay: Antibacterial activity against Staphylococcus aureus NCTC 8325 after 20 hrs by broth microdilution method
Format: functional
Settings: NCTC 8325, 20 h
In short: as §2

Row | SMILES | MIC
9 | O=[N+]([O-])c1ccc(C2=NOC(c3ccc(N4CCN(Cc5ccccn5)CC4)cc3)C2)o1 (centres undefined) | 16 µg/mL (≈ 36.9 µM)
10 | O=C(O)c1cn(C2CC2)c2cc(N3CCNCC3)c(F)cc2c1=O [CIPROFLOXACIN] | 0.125 to 0.25 µg/mL (≈ 0.377 to 0.754 µM)

Test system: Klebsiella pneumoniae
Assay: Antibacterial activity against Klebsiella pneumoniae M6 after 20 hrs by broth micro dilution method
Format: functional
Settings: M6, 20 h
In short: as §2

Row | SMILES | MIC
11 | O=[N+]([O-])c1ccc(C2=NOC(c3ccc(N4CCN(Cc5ccccn5)CC4)cc3)C2)o1 (centres undefined) | > 128 µg/mL

Test system: HeLa
Assay: Cytotoxicity against human HeLa cells assessed as reduction in cell viability after 96 hrs by MTT assay
Format: cell-based
Settings: not given
In short: (§3)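 HeLa cells were kept in DMEM with 10% FBS, 2 mM L-glutamine, non-essential amino acids and penicillin-streptomycin at 37 °C, 5% CO2. 10,000 cells per well were plated and left 24 h. Compound was then added in triplicate for 96 h continuous exposure. MTT read-out was absorbance at 570 nm. IC50 came from dose-response analysis.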

Row | SMILES | IC50
12 | O=[N+]([O-])c1ccc(C2=NOC(c3ccc(N4CCN(Cc5ccccn5)CC4)cc3)C2)o1 (centres undefined) | > 50 µM
13 | O=[N+]([O-])c1ccc(C2=NOC(c3ccc(-c4cccnc4)cc3)C2)o1 (centres undefined) | > 50 µM

Test system: Acinetobacter baumannii
Assay: Antibacterial activity against Acinetobacter baumannii ATCC 17978 after 20 hrs by broth micro dilution method
Format: functional
Settings: ATCC 17978, 20 h
In short: as §2

Row | SMILES | MIC
14 | O=[N+]([O-])c1ccc(C2=NOC(c3ccc(N4CCN(Cc5ccccn5)CC4)cc3)C2)o1 (centres undefined) | > 128 µg/mL

Test system: Staphylococcus aureus
Assay: Antibacterial activity against methicillin-resistant Staphylococcus aureus EMRSA-16 after 20 hrs by broth microdilution method
Format: functional
Settings: EMRSA-16, 20 h
In short: as §1

Row | SMILES | MIC
15 | O=[N+]([O-])c1ccc(C2=NOC(c3ccc(N4CCN(Cc5ccccn5)CC4)cc3)C2)o1 (centres undefined) | 32 µg/mL (≈ 73.8 µM)
16 | O=[N+]([O-])c1ccc(C2=NOC(c3ccc(-c4cccnc4)cc3)C2)o1 (centres undefined) | 16 µg/mL (≈ 47.7 µM)
17 | O=C(O)c1cn(C2CC2)c2cc(N3CCNCC3)c(F)cc2c1=O [CIPROFLOXACIN] | 32 µg/mL (≈ 96.6 µM)

Test system: Staphylococcus aureus
Assay: Antibacterial activity against Staphylococcus aureus isolate 13142 after 20 hrs by broth microdilution method
Format: functional
Settings: isolate 13142, 20 h
In short: as §2

Row | SMILES | MIC
18 | O=[N+]([O-])c1ccc(C2=NOC(c3ccc(N4CCN(Cc5ccccn5)CC4)cc3)C2)o1 (centres undefined) | 8 to 16 µg/mL (≈ 18.5 to 36.9 µM)
19 | O=C(O)c1cn(C2CC2)c2cc(N3CCNCC3)c(F)cc2c1=O [CIPROFLOXACIN] | 0.25 µg/mL (≈ 0.754 µM)

Test system: Staphylococcus aureus
Assay: Antibacterial activity against methicillin-resistant Staphylococcus aureus NCTC 12493 after 20 hrs by broth microdilution method
Format: functional
Settings: NCTC 12493, 20 h
In short: as §1

Row | SMILES | MIC
20 | O=[N+]([O-])c1ccc(C2=NOC(c3ccc(N4CCN(Cc5ccccn5)CC4)cc3)C2)o1 (centres undefined) | 8 µg/mL (≈ 18.5 µM)
21 | O=C(O)c1cn(C2CC2)c2cc(N3CCNCC3)c(F)cc2c1=O [CIPROFLOXACIN] | 0.5 µg/mL (≈ 1.51 µM)

Test system: Pseudomonas aeruginosa
Assay: Antibacterial activity against Pseudomonas aeruginosa PAO1 after 20 hrs by broth micro dilution method
Format: functional
Settings: PAO1, 20 h
In short: as §2

Row | SMILES | MIC
22 | O=[N+]([O-])c1ccc(C2=NOC(c3ccc(N4CCN(Cc5ccccn5)CC4)cc3)C2)o1 (centres undefined) | > 128 µg/mL

Test system: Acinetobacter baumannii
Assay: Antibacterial activity against Acinetobacter baumannii ATCC BAA-1710 after 20 hrs by broth micro dilution method
Format: functional
Settings: ATCC BAA-1710, 20 h
In short: as §2

Row | SMILES | MIC
23 | O=[N+]([O-])c1ccc(C2=NOC(c3ccc(N4CCN(Cc5ccccn5)CC4)cc3)C2)o1 (centres undefined) | > 128 µg/mL

Test system: Staphylococcus aureus
Assay: Bactericidal activity against methicillin-sensitive Staphylococcus aureus ATCC 9144 after 24 hrs
Format: functional
Settings: ATCC 9144, 24 h
In short: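 From the MIC plate, 10ul was taken from every well at and above the MIC and spotted onto tryptic soy agar. Plates were incubated 24 h at 37 °C. The MBC was the concentration at which no colonies grew.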

Row | SMILES | MBC
24 | O=[N+]([O-])c1ccc(C2=NOC(c3ccc(N4CCN(Cc5ccccn5)CC4)cc3)C2)o1 (centres undefined) | ≥ 128 µg/mL

Test system: Staphylococcus epidermidis
Assay: Antibacterial activity against Staphylococcus epidermidis ATCC 35984 after 20 hrs by broth microdilution method
Format: functional
Settings: RP62A
In short: as §2

Row | SMILES | MIC
25 | O=[N+]([O-])c1ccc(C2=NOC(c3ccc(N4CCN(Cc5ccccn5)CC4)cc3)C2)o1 (centres undefined) | 8 to 16 µg/mL (≈ 18.5 to 36.9 µM)
26 | O=C(O)c1cn(C2CC2)c2cc(N3CCNCC3)c(F)cc2c1=O [CIPROFLOXACIN] | 0.125 to 0.5 µg/mL (≈ 0.377 to 1.51 µM)

Test system: Staphylococcus aureus
Assay: Antibacterial activity against Staphylococcus aureus BGW541 after 20 hrs by broth microdilution method
Format: functional
Settings: BGW541, 20 h
In short: as §2

Row | SMILES | MIC
27 | O=[N+]([O-])c1ccc(C2=NOC(c3ccc(N4CCN(Cc5ccccn5)CC4)cc3)C2)o1 (centres undefined) | 8 to 16 µg/mL (≈ 18.5 to 36.9 µM)
28 | O=C(O)c1cn(C2CC2)c2cc(N3CCNCC3)c(F)cc2c1=O [CIPROFLOXACIN] | 0.5 µg/mL (≈ 1.51 µM)

Test system: WI-38
Assay: Cytotoxicity against human WI38 cells assessed as reduction in cell viability after 96 hrs by MTT assay
Format: cell-based
Settings: WI-38, 96 h
In short: as §3, with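 “WI-38 lung fibroblasts” for “HeLa cells”, “15%” for “10%”, “fitting.” for “analysis.”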

Row | SMILES | IC50
29 | O=[N+]([O-])c1ccc(C2=NOC(c3ccc(N4CCN(Cc5ccccn5)CC4)cc3)C2)o1 (centres undefined) | > 50 µM
30 | O=[N+]([O-])c1ccc(C2=NOC(c3ccc(-c4cccnc4)cc3)C2)o1 (centres undefined) | > 50 µM

Test system: Staphylococcus aureus
Assay: Antibacterial activity against Staphylococcus aureus A1988 after 20 hrs by broth microdilution method
Format: functional
Settings: A1988, 20 h
In short: as §2

Row | SMILES | MIC
31 | O=[N+]([O-])c1ccc(C2=NOC(c3ccc(N4CCN(Cc5ccccn5)CC4)cc3)C2)o1 (centres undefined) | 16 µg/mL (≈ 36.9 µM)
32 | O=C(O)c1cn(C2CC2)c2cc(N3CCNCC3)c(F)cc2c1=O [CIPROFLOXACIN] | 0.25 µg/mL (≈ 0.754 µM)

Test system: Staphylococcus aureus
Assay: Antibacterial activity against methicillin-sensitive Staphylococcus aureus ATCC 9144 after 20 hrs by broth micro dilution method
Format: functional
Settings: ATCC 9144, 20 h
In short: as §2

Row | SMILES | MIC
33 | O=[N+]([O-])c1ccc(C2=NOC(c3ccc(N4CCN(Cc5ccccn5)CC4)cc3)C2)o1 (centres undefined) | 16 µg/mL (≈ 36.9 µM)
34 | O=[N+]([O-])c1ccc(C2=NOC(c3ccc(-c4cccnc4)cc3)C2)o1 (centres undefined) | 32 µg/mL (≈ 95.4 µM)
